# Screening results (PubChem BioAssay)
# Hits are enriched below; roughly 3.4% of the tested compounds scored in any of these assays.
# PKD1 kinase inh: inhibitors of human PKD1 kinase; PKD1 kinase fluorescence polarization assay; Q15139; inhibition, % (test concentration not listed); actives 0.056% (n = 200,000); in the data active means inhibition above about 50%
# KCC2 mod: modulators of human KCC2 chloride dependent transport; Q9H2X9; KCC2 cells, thallium flux FluoZin-2 fluorescence; B-score of Tl+ flux slope (higher = more flux/activation; lower = inhibition) at 10 µM; actives 2.2% (n = 190,000);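 active means thallium flux slope and its plate-corrected score both differing from the plate sample mean at a set confidence after two filtering rounds, in either direction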;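 further: slope of fluorescence scaled to starting intensity during 10 to 20 s after thallium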
# ROMK primary: modulators of human ROMK potassium channel | actives 2% (n = 130,000) | AID 1918 | B-score at 10 µM | Tet-inducible ROMK, thallium flux fluorescence; actives lie on both sides;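 active means signal ratio slope over the read window, or its plate-corrected B-score, at least 3 SD from the plate mean, either direction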;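 further: B-score of the F/F0 ratio slope over 7 to 12 s after thallium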
# Target sequence (P48048 whole entry, looked up): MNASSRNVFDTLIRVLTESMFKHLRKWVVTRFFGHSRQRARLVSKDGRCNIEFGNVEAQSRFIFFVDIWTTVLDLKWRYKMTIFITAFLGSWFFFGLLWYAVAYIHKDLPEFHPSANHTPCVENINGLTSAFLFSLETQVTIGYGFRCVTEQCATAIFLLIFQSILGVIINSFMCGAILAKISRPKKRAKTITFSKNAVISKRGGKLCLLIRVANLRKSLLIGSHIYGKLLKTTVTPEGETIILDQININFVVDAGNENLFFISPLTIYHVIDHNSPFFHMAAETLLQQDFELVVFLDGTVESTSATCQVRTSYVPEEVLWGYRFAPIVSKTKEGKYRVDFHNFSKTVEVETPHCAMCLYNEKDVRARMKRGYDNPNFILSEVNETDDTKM
# MDM2 E3 inh: blocks human Mdm2 ubiquitin ligase activity; Q00987; cell-based MDM2 ubiquitination luciferase reporter, 2 h; 0 = plate control, 100 = twice control, blank-subtracted; signal enhancement, % at 5 µM; actives 0.11% (n = 210,000); AID 1230;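 active means signal enhancement of 30% or more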;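 further: luminescence tracks abundance of the self-degrading MDM2-luciferase fusion protein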
#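 Timing – 2 h compound exposure at 37 °C · Assay system – mammalian cells stably expressing self-ubiquitinating, self-degrading MDM2 E3–luciferase fusion · Amount – 2000 cells seeded into each well · Measure – % luminescence enhancement versus blank-corrected plate control mean · Measured by – SteadyLite luminescence, 15 min reagent step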
# DTT redox prof: compounds producing H2O2 with reducing agent – biochemical, NIH compound library profiling, artefact control for MLSCN library redox annotation, primary screen | DTT-dependent redox cycling H2O2, phenol red/HRP absorbance; 100% = 100 µM peroxide control, 0% = buffer | activation, % at 10 µM | actives 0.03% (n = 200,000) | AID 878;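 active means activation of at least 50% relative to the plate's high and low controls in the primary single-dose screen; inactive means activation below 50%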;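 further: compound incubated with DTT at 0.8 mM final as the reducing agent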
# p97 inhibitor: inhibitors of human p97 ATPase; AID 1481; recombinant p97 ATPase, Kinase-Glo ATP luminescence, 3 h; inhibition, % at 8 µM; actives 0.42% (n = 220,000); P55072; in the data active means inhibition above about 15%;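 further: 0% = DMSO vehicle and 100% = wells lacking enzyme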
# ROMK hit retest: human ROMK channel modulation, retest confirmation | ROMK thallium flux, fluorescence ratio; hits give low values | shares compounds with ROMK primary | actives 54% (n = 3,000) | normalized thallium flux (F/F0 slope) at 10 µM;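 active means Flux at 10 µM at least 3 SD below or above vehicle control mean in one or both replicates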
# The depositor's hits bear a star; ? = inconclusive; nt = no result given.
SMILES,PKD1 kinase inh,KCC2 mod,ROMK primary,MDM2 E3 inh,DTT redox prof,p97 inhibitor,ROMK hit retest
CCn1c(=O)c([N+](=O)[O-])c(N2CCSCC2)c2ccccc21,nt,-2.3,nt,-19,nt,5,nt
Cc1cc(/C=C2/C(=N)N3C(=NC2=O)SN=C3S(C)(=O)=O)c(C)n1-c1ccc(F)cc1,-1,-3.5,1.9,-17,0,2,nt
COc1ccc(C2NCCc3c2[nH]c2ccccc32)cc1CN1CCc2cc(OC)c(OC)cc2C1C (stereo not given),nt,0.58,-3.8*,-30,nt,5,0.055*
N#CC1=C(N)SC(N)=C(C#N)C1Cc1ccccc1,-4,nt,nt,-12,-1,-1,nt
COc1ccc(C(=O)Nc2nc3ccccc3c(=O)[nH]2)cc1,-12,nt,1.2,-45,0,-1,nt
N#CC1=C(S)N(c2ccccc2)C2(CCCCC2)NC1=O,-5,1,-0.019,-9,0,6,nt
O=C(O)c1cc(-c2ccc(/C=C3/SC(=S)N(Cc4ccccc4)C3=O)o2)ccc1Cl,2,-3,-4*,-1,1,4,0.043*
COc1cc(CCC(=O)Nc2ccc(Br)c(C(F)(F)F)c2)cc(OC)c1OC,3,0.79,0.41,nt,0,-6,nt
N#C/C(=C/c1ccncc1)c1nc2ccccc2s1,5,0.047,-3.5*,-9,0,-2,0.053*
N#C/C(=C\c1ccccc1)C(=O)Nc1cc(S(=O)(=O)N2CCOCC2)ccc1N1CCCC1,-5,-0.85,nt,-12,0,0,0.056*
CCOC(=O)CC1CCCCN1Cc1nc(-c2ccc(F)c(OC)c2)oc1C (stereo not given),-4,-0.19,-3*,-5,-1,1,0.06*
COc1ccc(N2CCc3c(C)nc4c(OC)cc(OC)cc4c32)c(OC)c1,-18,-0.8,nt,-1,-4,-3,0.061*
COc1c(Cl)ccc(Cl)c1C(=O)OCC(=O)O,-6,0.95,-0.42,-2,0,4,nt
CCN(CC)S(=O)(=O)c1ccc(C)c(NC(=O)Cn2cnc3cc([N+](=O)[O-])ccc3c2=O)c1,2,-1.8,2.9*,-10,-1,1,?
COc1ccc(S(=O)(=O)N(CC(=O)NCc2ccco2)c2ccccc2)cc1OC,-12,nt,nt,-4,2,6,nt
CCCCn1c(Oc2ccc(C(=O)OC)cc2)nc2c1c(=O)n(C)c(=O)n2C,-15,-4.5,-3.7*,-10,-1,-3,0.06*
COc1ccc(NC(=O)C2=Cc3cccc(OC)c3OC2)cc1,3,-1.3,0.54,-25,0,1,nt
c1csc(CNc2ncnc3sccc23)c1,-4,nt,-2.9*,nt,0,-2,0.066*
Cc1ccc(S(=O)(=O)N2CCC(CN3C(=O)c4cccc5cccc(c45)C3=O)CC2)cc1,-6,-0.16,nt,2,2,-5,nt
CCCOC(=O)c1cc(-c2ccc(C=O)o2)ccc1Cl,-7,-0.51,nt,2,0,4,0.1*
Nc1nc(Nc2ccccc2)sc1C(=O)c1ccccc1,nt,-1.2,nt,-13,nt,6,?
N#CC1=C(N)Oc2n[nH]c(-c3cccs3)c2C1c1ccco1 (stereo not given),-2,-1.6,-3.5*,4,1,-1,0.053*
O=S1(=O)CCC(NC(=S)SCCOc2ccccc2)C1 (stereo not given),-5,-1.4,-5*,-13,1,2,0.068*
Cc1ccc(C(=O)N/C(=C\c2cccc([N+](=O)[O-])c2)C(=O)OCN2C(=O)c3ccccc3C2=O)cc1,-3,1,nt,-4,0,3,nt
C(=N\n1cnnc1)/c1ccccc1OCCOc1ccccc1,-1,-1.9,nt,-7,0,1,nt
CCOC(=O)c1sc(CS(=O)(=O)c2ccc(Cl)cc2)nc1C,nt,0.14,-1.9,-15,nt,6,nt
C/C(=C\c1ccco1)C1C(C#N)=C(N)Oc2n[nH]c(-c3ccc(C)cc3)c21 (stereo not given),10,nt,nt,-4,4,9,nt
